# Measurements gathered from unrelated publications.
# Protocols differ between the studies behind these lines.
# Observed: cell growth or viability
SMILES,cell line,technique,time,IC50
COC(=O)CN=c1scc(-c2ccccc2)n1-c1ccccc1,Panc 04.03,MTT,72 h,> 100 µM
C/C=C(/C)C(=O)OC[C@H]1[C@@H](Cc2ccc(C(F)(F)F)cc2)CO[C@@H]1c1ccccc1,rat VSMC,resazurin,48 h,4.2 µM
C=CCn1c(-c2ccc([N+](=O)[O-])cc2)nc2ccc(C)cc21,MDA-MB-231,MTT,,> 100 µM
COc1cc(OC)c2c(=O)cc(-c3cccc(Br)c3)oc2c1,HS27,MTT,24 h,128 µM
COc1ccnc(-c2cc(OC)ccn2)c1,BEL-7404,MTT,48 h,> 50 µM
Oc1ccc(Nc2nc(-c3ccc(Cl)cc3)cs2)cc1,FF2441,MTS,24 h,> 100 µM
Nc1nc(Nc2ccc3c(c2)CC[C@@H](N2CCCC2)CC3)nn1-c1cc2c(nn1)-c1ccccc1CCC2,CMK,trypan blue,72 h,2.24 µM
O=C(O)/C=C/c1ccc(O)cc1,A-375,MTT,,> 50 µM
Oc1c(I)cc(I)c2cccnc12,BEL-7404,MTT,48 h,> 100 µM
COc1cc(C)cc2oc(-c3ccc(Br)cc3)cc(=O)c12,HS27,MTT,24 h,> 200 µM
Oc1c(I)cc(Cl)c2cccnc12,BEL-7404,MTT,48 h,65.1 µM
C/C=C(/C)C(=O)OC[C@H]1[C@@H](Cc2ccc(F)cc2)CO[C@@H]1c1ccc(F)cc1,rat VSMC,resazurin,48 h,4.7 µM
O=[N+]([O-])c1ccc(-c2nc3ccccc3n2Cc2ccccc2)cc1,MDA-MB-231,MTT,,8.32 µM
COc1cc(OC)c2c(=O)cc(-c3ccc(N(C)C)cc3)oc2c1-c1c(OC)cc(OC)c2c(=O)cc(-c3ccc(N(C)C)cc3)oc12,HS27,MTT,24 h,> 200 µM
COC(=O)CN=c1scc(-c2ccccc2)n1-c1ccc(C)cc1,SiHa,MTT,72 h,6.17 µM
COc1cccc2c1C(=O)c1c(O)c3c(c(O)c1C2=O)C[C@@](O)(C(=O)CO)C[C@@H]3O[C@H]1C[C@H](N)[C@H](O)[C@H](C)O1,LLC-PK11,neutral red,48 h,0.98 µg/mL
Clc1ccnc2c1ccc1c(Cl)ccnc12,BEL-7404,MTT,48 h,> 50 µM
COc1cc(C)c(-c2c(C)cc(OC)c3c(=O)cc(-c4ccccc4Br)oc23)c2oc(-c3ccccc3Br)cc(=O)c12,HS27,MTT,24 h,> 200 µM
Cc1ccc2nc(-c3ccc4c(c3)OCO4)[nH]c2c1,MDA-MB-231,MTT,48 h,> 100 µM
Nc1ncc(-c2cnn(C3CCNCC3)c2)cc1-c1nnc(CC2CC2)o1,CMK,trypan blue,72 h,0.653 µM
Cc1ccc2nc(-c3ccco3)[nH]c2c1,MDA-MB-231,MTT,48 h,> 100 µM
CCOc1cc(OCC)cc(C(=O)O[C@@H]2CN3Cc4c(cc5c(c4OC)OCO5)[C@@]24C=C[C@H](OC)C[C@@H]34)c1,MRC5,WST-1,,> 10 µM
c1cnc2c(c1)ccc1cccnc12,BEL-7404,MTT,48 h,> 50 µM
c1ccc2c(-c3nc4ccccc4[nH]3)c3ccccc3cc2c1,MDA-MB-231,MTT,48 h,8.4 µM
CC(=O)c1ccc(/N=N/c2cc(/C=C/C(=O)O)ccc2O)cc1,A-375,MTT,,> 50 µM
COc1cc(C)c(-c2c(C)cc(OC)c3c(=O)cc(-c4ccccc4)oc23)c2oc(-c3ccccc3)cc(=O)c12,HS27,MTT,24 h,> 200 µM
COC(=O)CN=c1scc(-c2ccccc2)n1-c1ccccc1[N+](=O)[O-],SiHa,MTT,72 h,6.78 µM
COc1cc(C)c(-c2c(C)cc(OC)c3c(=O)cc(-c4ccc(Br)cc4)oc23)c2oc(-c3ccc(Br)cc3)cc(=O)c12,HS27,MTT,24 h,> 200 µM
COC(=O)CN=c1scc(-c2ccccc2)n1-c1ccc(OC)cc1,SiHa,MTT,72 h,2.32 µM
Cc1ccc2nc(-c3cccc([N+](=O)[O-])c3)[nH]c2c1,MDA-MB-231,MTT,48 h,> 100 µM
COc1cc(OC)c2c(=O)cc(-c3ccc(C(F)(F)F)cc3)oc2c1-c1c(OC)cc(OC)c2c(=O)cc(-c3ccc(C(F)(F)F)cc3)oc12,HS27,MTT,24 h,> 200 µM
CC(=O)c1cccc(N=Nc2c(C(=O)O)cc(O)c(O)c2O)c1,A-375,MTT,,11.9 µM
Cc1ccc2nc(-c3c4ccccc4cc4ccccc34)[nH]c2c1,MDA-MB-231,MTT,48 h,36.8 µM
COc1cc(C)cc2oc(-c3cccc(Br)c3)cc(=O)c12,HS27,MTT,24 h,104 µM
COC(=O)CN=c1scc(-c2ccccc2)n1-c1ccccc1OC,SiHa,MTT,72 h,4.2 µM
Cc1ccc2nc(-c3cccc(O)c3)[nH]c2c1,MDA-MB-231,MTT,48 h,> 100 µM
COC(=O)CN=c1scc(-c2ccccc2)n1-c1ccc(Cl)cc1,Panc 04.03,MTT,72 h,52.1 µM
CCCCC[C@H](O)CC(=O)CCc1ccc(O)c(OC)c1,MRC5,SRB,,303 µM
C/C=C(/C)C(=O)OC[C@H]1[C@@H](Cc2ccc(C(F)(F)F)cc2)CO[C@@H]1c1ccc(OC)c(OC)c1,rat VSMC,resazurin,48 h,20.1 µM
Nc1ccn([C@@H]2O[C@H](CO)[C@@H](O)C2(F)F)c(=O)n1,Panc 04.03,MTT,72 h,0.19 µM
